Bioassay records (PubChem)
IMP-1 inhibitor = IMP-1 metallo-beta-lactamase inhibitors, primary screen, biochemical, epi-absorbance readout, Pseudomonas aeruginosa enzyme; 0.45% of 290,000 active; metallo-beta-lactamase IMP-1 (Pseudomonas aeruginosa); AID 1556, 2009; inhibition, % at 5.6 µM; purified IMP-1, nitrocefin hydrolysis, epi-absorbance fluorescence;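 active = inhibition above the mean plus 3 SD of all compounds in the same screening run, cut at about 4.5% in these data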
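Assay system: purified IMP-1; Quantity: IMP-1 0.2 nM before substrate addition; Medium: HEPES buffer pH 7.1 with ZnSO4 and Brij 35; Incubation: 15 min enzyme–compound preincubation, then 25 min nitrocefin reaction, 25 °C; Signal: fluorescence quenching readout, ex 480/em 530 nm; Controls: DMSO with and without IMP-1; Repeats: singlicate testing.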
VIM-2 inh = VIM-2 metallo-beta-lactamase inhibitors, primary screen, biochemical, epi-absorbance readout, Pseudomonas aeruginosa enzyme; purified VIM-2, nitrocefin hydrolysis, epi-absorbance fluorescence; inhibition, % at 5.6 µM; 0.89% of 290,000 active;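 active = inhibition above the mean of all tested compounds plus 3 SD, cutoff set per screening run, cut at about 7.5% in these data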;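 also: red hydrolysis product quenches plate fluorescence so inhibitors raise well fluorescence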
ATG4B inh = ATG4B protease inhibitors, primary screen, biochemical, fluorescence, uHTS | Cysteine protease ATG4B (Homo sapiens), Q9Y4P1 | ATG4B cleavage of LC3-PLA2, NBD-HPC fluorescence, 1 h | inhibition, % at 8.33 µM | 0.51% of 340,000 active; in the data active = inhibition above about 40%
Target sequence (Q9Y4P1 whole entry, looked up): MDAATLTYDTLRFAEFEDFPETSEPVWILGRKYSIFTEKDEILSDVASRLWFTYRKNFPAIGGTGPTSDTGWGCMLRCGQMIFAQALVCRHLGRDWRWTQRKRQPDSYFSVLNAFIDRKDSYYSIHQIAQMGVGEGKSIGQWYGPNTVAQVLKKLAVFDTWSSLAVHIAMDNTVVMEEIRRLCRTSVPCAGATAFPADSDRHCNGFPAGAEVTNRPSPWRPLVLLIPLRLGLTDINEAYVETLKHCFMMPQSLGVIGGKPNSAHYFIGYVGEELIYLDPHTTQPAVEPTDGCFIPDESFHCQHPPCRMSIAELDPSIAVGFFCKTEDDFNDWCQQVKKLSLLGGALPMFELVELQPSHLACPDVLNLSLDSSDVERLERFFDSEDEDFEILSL
HKDC1 inhibitor = HKDC1 hexokinase inhibitors, primary screen, biochemical, fluorescence, uHTS. Q2TB90. recombinant HKDC1, G6PDH/diaphorase resazurin coupled fluorescence. inhibition, % at 20 µM. 0.16% of 340,000 active;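 active = inhibition above about 35% when tested at 20 µM, limit read from the data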
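test system = in-house recombinant HK5 (HKDC1) enzyme | amount = HKDC1 at 5 µg/mL | control set = DMSO-enzyme wells negative, buffer-substituted wells positive | compound = one dose of 20 µM, 1% DMSO | schedule = reaction time 90 min, room temperature, protected from light | technique = resorufin fluorescence at 613 nm | reagent = glucose with 1 mM ATP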
MIN6 prolif = inducers of MIN6 beta-cell proliferation, primary screen, ATP luminescence, uHTS; MIN6 cells proliferation, ATPlite luminescence, 48 h; cells starved in 0.2% serum; 100% = growth in 10% serum; proliferation, % at 10 µM; 0.29% of 330,000 active; AID 2380, 2010;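 active = compounds whose signal lies at least 3.5 SD above the mean of all wells on their plate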
PvdQ inh = P. aeruginosa PvdQ acylase inhibitors, primary screen, biochemical, fluorescence, plate reader and imaging, single point; purified PvdQ acylase; inhibition, % at 10 µM; 0.063% of 340,000 active; AID 488965, 2010; in the data active = inhibition above about 30%, passing the limit was not always enough
ATG4B conf = ATG4B protease inhibitors, retest, confirmation, biochemical, fluorescence, single concentration. shares compounds with ATG4B inh. ATG4B protease fluorescent substrate cleavage assay. inhibition, % at 8.33 µM. 92% of 320 active. AID 504757, 2011; in the data active = inhibition above about 39%
PLA2 ctr = PLA2 enzyme inhibition, counter-screen for ATG4B inhibitor project, biochemical, single concentration, uHTS hits; AID 588402, 2011; inhibition, % at 8.33 µM; purified PLA2, NBD-C6-HPC fluorescence, 45 min; shares compounds with ATG4B inh; 66% of 1,600 active; in the data active = inhibition above about 50%
Target sequence (P04054 whole entry, looked up): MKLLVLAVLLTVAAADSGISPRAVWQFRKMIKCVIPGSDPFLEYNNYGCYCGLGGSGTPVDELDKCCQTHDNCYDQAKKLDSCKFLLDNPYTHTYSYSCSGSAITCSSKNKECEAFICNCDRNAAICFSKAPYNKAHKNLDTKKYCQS
A number is an active result; 0 = inactive; - = not tested or not shown. This is a sample that favours compounds with a hit; in the whole collection about 2% have one here.

SMILES | IMP-1 inhibitor | VIM-2 inh | ATG4B inh | HKDC1 inhibitor | MIN6 prolif | PvdQ inh | PLA2 ctr | others
Cc1c(NC(=O)CSc2ccccc2Cl)c(=O)n(-c2ccccc2)n1C | 0 | 0 | 0 | 0 | 0 | 0 | -
Cc1ccc(C(=O)NNC(=S)Nc2cccc(Cl)c2Cl)cc1[N+](=O)[O-] | 0 | 0 | 48 | 0 | 0 | 0 | 0 | ATG4B conf=78
NC(=O)C1CCCCc2c1[nH]c1ccc(Cl)cc21 (stereo not drawn) | 0 | 0 | 56 | 0 | 0 | 0 | 51
Cc1ccc2ncccc2c1N | 0 | 0 | 0 | 0 | 0 | 0 | -
Cc1cc(C)c(Nc2cc(S(=O)(=O)O)c(N)c3c2C(=O)c2ccccc2C3=O)c(C)c1 | 0 | 0 | 49 | 0 | - | 0 | 72
COc1ccc(C2=CC(=O)C[C@H](c3ccc(F)cc3)C2)c(OC)c1 | - | - | 0 | 0 | 0 | 0 | -
O=C(CC(C(=O)O)c1ccc(Cl)cc1Cl)c1ccc(Cl)cc1 (stereo not drawn) | 0 | 0 | 0 | 0 | 0 | 0 | -
O=C(Nc1nnc(Cc2c[nH]c3ccccc23)s1)c1ccc(Cl)cc1Cl | 0 | 0 | 52 | 0 | 0 | 0 | 51
O=C(COC(=O)c1ccccc1Br)NCCC1=CCCCC1 | 0 | 0 | 0 | 0 | 0 | 0 | -
S=C(NCc1ccco1)NC1CCCc2ccccc21 (stereo not drawn) | 0 | 0 | 63 | 0 | 0 | 0 | 0
Cc1cc(C)c(-c2c(N)cc(Br)cc2Br)c(N)c1 | - | - | 57 | 0 | - | 0 | 65
COc1ccc2c(c1)c1nc3n(c(=O)c1n2CC(=O)Nc1ccccc1)CCCS3 | 0 | 0 | 0 | 0 | 0 | 0 | -
Cc1cc(C)c(S(=O)(=O)Nc2ccc3c4c(cccc24)CC3)c(C)c1 | 0 | 0 | 0 | 0 | 0 | 0 | -
O=C(NN=C1CCCCCCCCCCC1)c1cccnc1 | 0 | 0 | 0 | 0 | 0 | 0 | -
O=C(N/N=C/c1ccccc1Br)C1CC1 | 0 | 0 | 0 | 0 | 0 | 0 | -
CCc1ccc(Nc2cc(C)nc3nc(C)nn23)cc1 | 0 | 0 | 0 | 0 | 0 | 0 | -
CCOC(=O)c1ccc(N2C(=O)C(CC(N)=O)N(CCc3ccc(OC)c(OC)c3)C2=S)cc1 (stereo not drawn) | 0 | 0 | 0 | 0 | 0 | 0 | -
CC1Cc2ccccc2N1C(=O)COC(=O)c1c2c(nc3ccccc13)CCCCC2 (stereo not drawn) | 0 | 0 | 44 | 0 | 0 | 0 | 0
Cc1noc(C)c1CSc1nc2ccccc2c(=O)n1-c1ccc(F)cc1F | 0 | 0 | 59 | 0 | 0 | 0 | 67
Cc1ccc(NC(=S)Nc2ccc(Cl)c(Cl)c2)c(OC(F)F)c1 | 0 | 0 | 53 | 0 | 0 | 0 | 61
Cc1c(CCOC(=O)C23CC4(C)CC(C)(CC(C)(C4)C2)C3)sc[n+]1CC(=O)c1ccccc1 | 0 | 0 | 47 | 0 | 0 | 0 | 0 | ATG4B conf=51
CCOc1ccccc1C(=O)Nc1ccc(S(=O)(=O)N2CCOCC2)cc1 | 0 | 0 | 0 | 0 | 0 | 0 | -
COC(=O)c1cc(S(=O)(=O)NCCc2ccc(C)cc2)c[nH]1 | 0 | 0 | 0 | 0 | 0 | 0 | -
Cc1cccc(-n2c(-c3ccncc3)n[nH]c2=S)c1C | 0 | 0 | 0 | 0 | 0 | 0 | -
CN1CCN(C(=O)C2CCC(=O)N(Cc3cccc(C(F)(F)F)c3)C2)CC1 (stereo not drawn) | 0 | 0 | 0 | 0 | 0 | 0 | -
SMILES | IMP-1 inhibitor | VIM-2 inh | ATG4B inh | HKDC1 inhibitor | MIN6 prolif | PvdQ inh | PLA2 ctr | others
Cc1ccc(S(=O)(=O)Nc2ccc3c4c(cccc24)CC3)c(C)c1 | 0 | 0 | 63 | 0 | 0 | 0 | 78
Fc1ccc(NC(=S)Nc2ccccc2OC(F)F)cc1Cl | 0 | 0 | 48 | 0 | 0 | 0 | 59
COc1ccccc1NS(=O)(=O)c1cccc(NC(=O)Nc2cccc(Cl)c2)c1 | 0 | 0 | 44 | 0 | 0 | 0 | 59
O=C1N/C(=N\N=C\c2cccs2)SC1Cc1ccc(Cl)cc1 (stereo not drawn) | 0 | 0 | 43 | 0 | 0 | 0 | 0
O=C(Nc1nc2nc(-c3ccccc3)cc(-c3ccccc3)n2n1)c1ccco1 | 0 | 0 | 42 | 0 | 0 | 0 | 51
Cc1ccccc1OCc1n[nH]c(=S)n1-c1cccc(Cl)c1 | 0 | 0 | 0 | 0 | 0 | 0 | -
C=CCN1C(c2ccc(Br)cc2)=CS/C1=C(/C#N)c1nnc(N2CCOCC2)n1-c1ccccc1 | 0 | 0 | 61 | 0 | 0 | 0 | 70
COc1ccc(/C=C/c2onc(C)c2S(=O)(=O)N2CCC(C(=O)N3CCCCCC3)CC2)cc1 | 0 | 0 | 40 | 0 | 0 | 0 | 65
COc1ccc(CNC(=O)C[C@H]2C[C@H](C(=O)N3CCCCC3)[C@@]3(CCc4ccccc4)c4[nH]c5ccc(Cl)cc5c4CCN3C2=O)cc1OC | - | - | 0 | 0 | - | 0 | -
CCC(C)(C)C1CCc2c(sc(NC(=O)c3ccccc3C(=O)O)c2C#N)C1 (stereo not drawn) | 0 | 0 | 71 | 0 | 0 | 0 | 87
CC[N+](CC)(CC)C/C(N)=N/O | 0 | 0 | 0 | 0 | 0 | 0 | -
O=C(c1cc(COc2c(F)cccc2F)on1)N1CCC(c2ccccc2Cl)C1 (stereo not drawn) | 0 | 0 | 40 | 0 | 0 | 0 | 55
CCCc1c(C)c(C#N)c2nc3ccccc3n2c1NCCCN1CCOCC1 | 0 | 0 | 0 | 0 | 0 | 0 | -
Cc1ccc2c(c1)[nH]c1c(N3CCN(Cc4ccccc4)CC3)ncnc12 | 0 | 0 | 62 | 0 | 0 | 0 | 79
CC1CCCN(C(=O)c2cccc(S(=O)(=O)N3CCCC3)c2)C1 (stereo not drawn) | - | - | 0 | 0 | 0 | 0 | -
COc1ccc(Br)cc1CNC(=O)C1CCN(S(=O)(=O)N2CCC(C)CC2)CC1 | 0 | 0 | 42 | 0 | 0 | 0 | 0 | ATG4B conf=67
COCCOc1ccc(C(F)(F)F)cc1NC(=O)CN1C(=O)NC2(CCc3ccccc32)C1=O (stereo not drawn) | - | - | 99 | 0 | 0 | 0 | 0
CC(Sc1nc(-c2ccco2)nc2c1c(=O)n(C)c(=O)n2C)C(=O)O (stereo not drawn) | 0 | 0 | 0 | 0 | 0 | 0 | -
